Bioassay records deposited in PubChem by The Scripps Research Institute Molecular Screening Center.
PRMT1 inh: blocks human protein arginine methyltransferase 1; Q99873; recombinant PRMT1, activity-based probe fluorescence polarization; inhibition, % at 2.79 µM; 370,000 tested, 1.3% active; AID 652257;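 active means inhibition above about 21% made by adding two undisclosed values, limit read from the data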
MBD2 DNA inh: blocks human MBD2 binding to methylated DNA | inhibition, % at 4.4 µM | Q9UBB5 | TR-FRET, MBD2 binding to methylated oligonucleotide | 370,000 tested, 0.31% active; in the data active means inhibition above about 13%
ABHD5-PLIN5 inh: inhibitors of human ABHD5-perilipin-5 interaction. Split G. princeps luciferase complementation, luminescence, 4 h. inhibition, % at 4 µM. 360,000 tested, 0.78% active;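 active means inhibition above the mean inhibition across every tested compound plus 3 SD, cut at about 22% in these data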
RBBP9 inh: human RBBP9 hydrolase inhibition; O75884; recombinant RBBP9, FP-Rh probe fluorescence polarization; inhibition, % at 7.94 µM; 220,000 tested, 0.2% active;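 active means inhibition above the campaign mean of all tested compounds plus 3 SD, cut at about 14% in these data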
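system = RBBP9 protein | input = RBBP9 at 2.5 µM in dispensed solution, before mixing | measured by = fluorescence polarization (mP), excitation 525 nm, emission 598 nm | incubation = enzyme-compound preincubation 30 min, then probe labeling 45 min, 25 °C | buffer or medium = Tris-NaCl-Pluronic buffer, pH 8.0 | compound = single dose 7.94 µM | also added = FP-Rh probe, 375 nM dispensing solution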
LEDGF integ inh: blocks HIV-1 LEDGF/p75-dependent DNA integration; TR-FRET IN-LEDGF/p75 DNA integration, Eu/Cy5; inhibition, % at 3.7 µM; 370,000 tested, 0.64% active; AID 743269;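 active means inhibition above the screen-wide mean plus 3 SD, cut at about 13% in these data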;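 further: signal is the Cy5 over europium emission ratio at 671 and 618 nm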
UHRF1 binding: blocks human UHRF1 binding to methylated DNA; inhibition, % at 4.4 µM; 370,000 tested, 0.75% active; Q96T88; UHRF1 binding to methylated oligo, TR-FRET; in the data active means inhibition above about 21%;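 further: UHRF1 SRA domain binding a hemimethylated CpG hairpin DNA probe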
Target sequence (Q96T88 whole entry, looked up, the tested form may be a part): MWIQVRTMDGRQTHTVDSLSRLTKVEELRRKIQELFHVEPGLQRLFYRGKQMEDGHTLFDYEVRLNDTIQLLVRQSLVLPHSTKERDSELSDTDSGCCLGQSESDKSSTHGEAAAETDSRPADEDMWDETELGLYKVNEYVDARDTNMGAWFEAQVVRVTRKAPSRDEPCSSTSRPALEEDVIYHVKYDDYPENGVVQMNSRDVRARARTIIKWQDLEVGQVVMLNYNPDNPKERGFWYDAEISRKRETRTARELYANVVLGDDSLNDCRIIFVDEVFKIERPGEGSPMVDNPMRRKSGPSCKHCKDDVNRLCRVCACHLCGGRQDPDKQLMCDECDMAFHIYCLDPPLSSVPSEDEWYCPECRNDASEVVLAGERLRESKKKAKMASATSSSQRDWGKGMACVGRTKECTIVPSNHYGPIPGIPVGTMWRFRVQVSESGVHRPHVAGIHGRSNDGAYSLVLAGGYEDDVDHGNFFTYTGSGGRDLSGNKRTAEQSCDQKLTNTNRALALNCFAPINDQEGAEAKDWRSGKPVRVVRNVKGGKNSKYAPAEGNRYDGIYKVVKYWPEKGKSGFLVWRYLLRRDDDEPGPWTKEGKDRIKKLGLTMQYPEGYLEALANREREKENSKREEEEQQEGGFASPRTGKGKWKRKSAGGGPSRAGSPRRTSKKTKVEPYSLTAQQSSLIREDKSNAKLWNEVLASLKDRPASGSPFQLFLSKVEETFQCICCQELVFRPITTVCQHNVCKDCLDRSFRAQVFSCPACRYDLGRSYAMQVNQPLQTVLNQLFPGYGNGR
Each line names hits and unclear results; the compound was inactive in the other large screens. Most compounds without a hit are left out; they make up all but 3.1% or so of the library.

O=C(Cn1nnc(-c2ccccc2F)n1)Nc1ccc(Cl)c(Cl)c1	none (no result: ABHD5-PLIN5 inh, RBBP9 inh)
COC1=C[C@H](C(=O)NCc2ccccn2)[C@H](C)[C@@H](c2ccccc2)CC1=O	none (no result: ABHD5-PLIN5 inh, RBBP9 inh)
O=S1(=O)N[C@@H](Cc2ccccc2)COc2cccc(N3CCCC3)c21	none (no result: ABHD5-PLIN5 inh, RBBP9 inh)
CCCSc1nc2cc(C)c(C)cc2n1CC(C)O (configuration not stated)	UHRF1 binding 22
O=C(O)C1CSC(c2ccc3c(c2)OCO3)N1 (configuration not stated)	PRMT1 inh 27.3
COc1ccc(-c2cc(C(=O)Nc3ccc(S(=O)(=O)Nc4onc(C)c4C)cc3)c3ccccc3n2)cc1	LEDGF integ inh 60
O=C(c1ccc(F)cc1)C1CCN(C(=O)c2ccc(F)cc2)CC1	none (no result: RBBP9 inh)
COC(=O)[C@]12C[C@H](CC(=O)NCc3cccs3)C(=O)N(Cc3ccc(Cl)cc3Cl)C1=C[C@H](C(C)C)O[C@@H]2C1CC1	none (no result: ABHD5-PLIN5 inh, RBBP9 inh)
CCOc1ncccc1C(=O)Nc1ccc(F)c(Cl)c1	UHRF1 binding 76
COc1ccc(S(=O)(=O)Nc2cc3c4c(c2)CC(=O)N4CCC3)cc1	none (no result: RBBP9 inh)
Cc1cc(NC(=O)CN2C(=O)NC(C)(c3ccccc3)C2=O)no1 (configuration not stated)	UHRF1 binding 97
c1nc(NCC2CCOC2)c2cc(-c3ccc4c(c3)OCO4)ccc2n1 (configuration not stated)	none (no result: ABHD5-PLIN5 inh, RBBP9 inh)
O=C(Nc1ccc2nc(-c3ccco3)c(-c3ccco3)nc2c1)N1CCN(c2ccccn2)CC1	PRMT1 inh 48.0, LEDGF integ inh 23.8
O=C(NC1CCCCN(Cc2cccc(C(F)(F)F)c2)C1=O)c1ccc(Cl)c(Cl)c1 (configuration not stated)	none (no result: ABHD5-PLIN5 inh, RBBP9 inh)
N#Cc1c(-c2ccccc2)cc(-c2ccc3c(c2)OCO3)[nH]c1=O	none (no result: RBBP9 inh)
COC(=O)[C@]12C[C@H](CC(=O)N3CCN(C(=O)C4CC4)CC3)C(=O)N(Cc3cccc4ccccc34)C1=C[C@H](C(C)C)O[C@@H]2C1CC1	none (no result: ABHD5-PLIN5 inh, RBBP9 inh)
S=c1[nH]nc(-c2n[nH]c3c2CCC3)n1N=Cc1c[nH]c2ccccc12	PRMT1 inh 22 (no result: ABHD5-PLIN5 inh, RBBP9 inh)
CCc1ccc(Nc2ncc3c(n2)CC(C)(C)CC3=O)cc1	UHRF1 binding 42
C[C@@H]1CN([C@H](C)CO)S(=O)(=O)c2ccc(Br)cc2O[C@H]1CN(C)C(=O)Nc1ccccc1	UHRF1 binding 21.1 (no result: RBBP9 inh)
CC(=O)c1ccc(NC(=O)[C@@]2(CC(=O)O)CC(/C=C/c3ccccc3)=NO2)cc1	UHRF1 binding 54 (no result: RBBP9 inh)
C[C@H](CO)N1C[C@H](C)[C@@H](CN(C)C(=O)Nc2ccc3c(c2)OCO3)OCc2cn(nn2)CCCC1=O	none (no result: ABHD5-PLIN5 inh, RBBP9 inh)
CSc1ccccc1C(=O)Nc1cccc(C(C)O)c1 (configuration not stated)	UHRF1 binding 21
CCCSc1cc(NCCOC(C)=O)c([N+](=O)[O-])c2nonc12	none
COc1ccccc1NC(=O)C1=C(C)NC(=O)NC1c1cccc(OC)c1OC (configuration not stated)	none
COc1ccc(C(=O)NNC(=O)CCCCC(=O)NNC(=O)c2ccc(OC)cc2)cc1	UHRF1 binding 22.2
COc1ccccc1Nc1nc(N)nc(CN2CCC(C)CC2)n1	none
COCC(=O)N1CCC(C(=O)NCC2COc3ccccc3O2)CC1 (configuration not stated)	none (no result: ABHD5-PLIN5 inh, RBBP9 inh)
CCCCn1nnnc1C1(C)CCC(=O)N1CCCN1CCOCC1 (configuration not stated)	UHRF1 binding 22 (no result: RBBP9 inh)
Cc1cccc(NC(=O)COC(=O)CNC(=O)C2CCCCC2)c1	none
COc1ccc(-[n+]2c(C)cc(/C=C3\Sc4ccccc4N3C)cc2C)cc1	PRMT1 inh 24
CCC(C)COC(c1ccccc1)(c1ccccc1)C(Oc1nc(C)cc(C)n1)C(=O)O (configuration not stated)	UHRF1 binding 41 (no result: RBBP9 inh)
COc1ccc(N2CC(O)=C(c3nc4ccccc4s3)C2=N)cc1	none
O=C(NCCN1CCC(n2c(=O)[nH]c3cc(Cl)ccc32)CC1)c1ccc(F)cc1	none (no result: ABHD5-PLIN5 inh, RBBP9 inh)
CCCOc1ccc(N2C(=O)CC(SCCN)C2=O)cc1 (configuration not stated)	PRMT1 inh 22
COCc1cc(N2CCN(C(=O)OC(C)(C)C)C[C@H]2C)ccc1N1CCN(Cc2ccccc2)[C@H](C)C1	none (no result: ABHD5-PLIN5 inh, RBBP9 inh)
CC[n+]1c(/C=C(\C)OC)sc2ccccc21	PRMT1 inh 23
Fc1cccc(C[n+]2csc3ccccc32)c1	PRMT1 inh 75, ABHD5-PLIN5 inh 36
O=C(c1ccc(F)cc1)C1CCN(C(=O)c2ccncc2)CC1	UHRF1 binding 80.4
